According to ChEMBL document CHEMBL3244368, “[3-(1,4-Cyclohexadienyl)-L-alanine,8-lysine]vasopressin: synthesis and some pharmacological properties” (J Med Chem, 1979):
Starred links: 1 amine or outer side, 2 acyl side, 3 side chain; linkers in the order of their positions; H or OH if unused. Positions of bridges follow the written chain, without caps; N, C: chain ends. Non-standard residues stand in square brackets, D forms with d. Residues, ends and D or L forms follow the SMILES beside them. X1 = O=C([C@H](CC1=CCC=CC1)N[*:1])[*:2]; 2Thi = N[C@@H](Cc1cccs1)C(=O)O

Experiments:
Gallus gallus = species: Gallus gallus; assay: Vasodepressor activity in chicken; type: functional
Rattus norvegicus [1] = assay: Antidiuretic activity in iv dosed water loaded rat; type: functional, Urine
Outline: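 Water-loaded rats under ethanol anesthesia, peptide given intravenously. Potency referenced to the USP Posterior Pituitary Reference Standard.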

Rattus norvegicus [2] = species: Rattus norvegicus; assay: Vasopressor activity in phenoxybenzamine-treated rat; type: functional
Outline: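 Phenoxybenzamine-treated rats under urethane anesthesia. Potency referenced to the USP Posterior Pituitary Reference Standard.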

[3] = Oxytocic activity in isolated rat uterus strips in Mg2+-free van Dyke-Hastings solution
[4] = Stability of the compound in 0.2 M potassium phosphate buffer at […] assessed as hydrolysis by measuring Tyr level in presence of alpha-amylase preparation and cyclohexadiene; type: ADME
Outline: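 Aspergillus oryzae α-amylase preparation, 1 mg per 0.9 µmol peptide, in potassium phosphate buffer pH 7, with 1,4-cyclohexadiene (10 µL) and toluene, under N2, 37 °C, 17 h. Adjusted to pH 2.2 for amino acid analysis. Phe from a control of constituent amino acids plus enzyme subtracted to give Phe in residue 3.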

[5] = Stability of the compound in potassium phosphate buffer at pH 7 assessed as hydrolysis by measuring Phe level in presence of alpha-amylase preparation and cyclohexadiene
[6] = Stability of the compound in potassium phosphate buffer at pH 7 assessed as hydrolysis by measuring DiHPe level in presence of alpha-amylase preparation and cyclohexadiene
[7] = Stability of the compound in 0.2 M potassium phosphate buffer at pH 7.7 assessed as hydrolysis by measuring Ile/Phe + DiHPe level in presence of alpha-amylase preparation; type: ADME
[8] = Stability of the compound in 0.2 M potassium phosphate buffer at pH 7.7 assessed as hydrolysis by measuring Tyr level in presence of alpha-amylase preparation; type: ADME
[9] = Stability of the compound in 0.2 M potassium phosphate buffer at pH 7.7 assessed as hydrolysis by measuring Leu/Lys level in presence of alpha-amylase preparation; type: ADME
[10] = Stability of the compound in 0.2 M potassium phosphate buffer at pH 7.7 assessed as hydrolysis by measuring Gly level in presence of alpha-amylase preparation; type: ADME
[11] = Stability of the compound in 0.2 M potassium phosphate buffer at pH 7.7 assessed as hydrolysis by measuring Ile/Phe + DiHPe level in presence of pronase; type: ADME
Outline: (§1)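 Pronase digest in 0.2 M potassium phosphate buffer, pH 7.7, substrate:enzyme 5:1. Half the enzyme added at start and half after 18 h at 37 °C, then incubated 4 h more. Released amino acids quantified by amino acid analysis.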

[12] = Stability of the compound in 0.2 M potassium phosphate buffer at pH 7.7 assessed as hydrolysis by measuring Leu/Lys level in presence of pronase; type: ADME; outline: as §1
[13] = Stability of the compound in 0.2 M potassium phosphate buffer at pH 7.7 assessed as hydrolysis by measuring Gly level in presence of pronase; type: ADME; outline: as §1
[14] = Stability of the compound in 0.2 M potassium phosphate buffer at pH 7.7 assessed as hydrolysis by measuring Asn/Gln level in presence of pronase; type: ADME; outline: as §1
[15] = Stability of the compound in 0.2 M potassium phosphate buffer at pH 7.7 assessed as hydrolysis by measuring Asn/Gln level in presence of alpha-amylase preparation; type: ADME
[16] = Stability of the compound in 0.2 M potassium phosphate buffer at pH 7.7 assessed as hydrolysis by measuring Tyr level in presence of pronase; type: ADME; outline: as §1

Drug degradation [4] [mol%] | Drug degradation [5] [mol%] | Drug degradation [6] [mol%] | Drug degradation [7] [mol%] | Drug degradation [8] [mol%] | Drug degradation [9] [mol%] | Drug degradation [10] [mol%] | Drug degradation [11] [mol%] | Drug degradation [12] [mol%] | Drug degradation [13] [mol%] | Drug degradation [14] [mol%] | Drug degradation [15] [mol%] | Drug degradation [16] [mol%] | SMILES | Activity (Gallus gallus) [U/mg] | Activity (Rattus norvegicus [1]) [U/mg] | Activity (Rattus norvegicus [2]) [U/mg] | Activity [3] [U/mg]
– | – | – | – | – | – | – | – | – | – | – | – | – | NCCCC[C@H](NC(=O)[C@@H]1CCCN1C(=O)[C@@H]1CSSC[C@H](N)C(=O)N[C@@H](Cc2ccc(O)cc2)C(=O)N[C@@H](Cc2cccs2)C(=O)N[C@@H](CCC(N)=O)C(=O)N[C@@H](CC(N)=O)C(=O)N1)C(=O)NCC(N)=O (H-CY[2Thi]QNCPKG-NH2; disulfide 1-6) | 87 | 332 | 243 | 19
89 | 8.7 | 66 | – | – | – | – | – | – | – | – | – | – | NCCCC[C@H](NC(=O)[C@@H]1CCCN1C(=O)[C@@H]1CSSC[C@H](N)C(=O)N[C@@H](Cc2ccc(O)cc2)C(=O)N[C@@H](CC2=CCC=CC2)C(=O)N[C@@H](CCC(N)=O)C(=O)N[C@@H](CC(N)=O)C(=O)N1)C(=O)NCC(N)=O (H-CY[X1]QNCPKG-NH2; disulfide 1-6) | – | 125 | 129 | 6
– | – | – | – | – | – | – | – | – | – | – | – | – | CC[C@H](C)[C@@H]1NC(=O)[C@H](Cc2ccc(O)cc2)NC(=O)[C@@H](N)CSSC[C@@H](C(=O)N2CCC[C@H]2C(=O)N[C@@H](CCCNC(=N)N)C(=O)NCC(N)=O)NC(=O)[C@H](CC(N)=O)NC(=O)[C@H](CCC(N)=O)NC1=O [ARGIPRESTOCIN] (H-CYIQNCPRG-NH2; disulfide 1-6) | 286 | 245 | 243 | 114
– | – | – | 113 | 100 | 101 | 73 | – | – | – | – | – | – | NCCCC[C@H](NC(=O)[C@@H]1CCCN1C(=O)[C@@H]1CSSC[C@H](N)C(=O)N[C@@H](Cc2ccc(O)cc2)C(=O)N[C@@H](Cc2ccccc2)C(=O)N[C@@H](CCC(N)=O)C(=O)N[C@@H](CC(N)=O)C(=O)N1)C(=O)NCC(N)=O [LYPRESSIN] | 40 | 212 | 258 | 5
– | – | – | 72 | 63 | 77 | 63 | 54 | 60 | 36 | 76 | 110 | 70 | CC[C@H](C)[C@@H]1NC(=O)[C@H](Cc2ccc(O)cc2)NC(=O)[C@@H](N)CSSC[C@@H](C(=O)N2CCC[C@H]2C(=O)N[C@@H](CC(C)C)C(=O)NCC(N)=O)NC(=O)[C@H](CC(N)=O)NC(=O)[C@H](CCC(N)=O)NC1=O [OXYTOCIN] | – | – | – | –
– | – | – | – | – | – | – | – | – | – | – | – | – | N=C(N)NCCC[C@H](NC(=O)[C@@H]1CCCN1C(=O)[C@@H]1CSSC[C@H](N)C(=O)N[C@@H](Cc2ccc(O)cc2)C(=O)N[C@@H](Cc2ccccc2)C(=O)N[C@@H](CCC(N)=O)C(=O)N[C@@H](CC(N)=O)C(=O)N1)C(=O)NCC(N)=O [VASOPRESSIN] | 57 | 429 | 380 | 16
